Results pooled from the literature.
Compare with care: the assays were run in different laboratories.
Organism: Escherichia coli
Read-out: microbial growth

| Compound | test | test system | setting | MIC |
| --- | --- | --- | --- | --- |
| Cc1ccc2nc(-c3ccco3)[nH]c2c1 | broth dilution | ATCC25922 |  | 128 µg/mL |
| N=C(N)c1ccccc1OCc1ccccc1COc1ccccc1C(=N)N | broth dilution | BW25113 |  | > 200 µg/mL |
| CC(C)Oc1c(NC(=O)c2ccc(NC(=O)[C@H](CC(N)=O)NC(=O)c3ccc(NC(=O)c4ccc([N+](=O)[O-])cc4)cc3)cc2)ccc(C(=O)Nc2ccc(C(=O)O)c(F)c2)c1O |  | DSM1116 |  | 1 µg/mL |
| N=C(N)c1ccc(OCc2ccccc2COc2ccc(C(=N)N)cc2)cc1 | broth dilution | ATCC25922 |  | > 200 µg/mL |
| Clc1ccccc1NCc1ccc(Oc2ccccn2)cc1 |  |  |  | > 25 µg/mL |
| N=C(N)c1ccc(OCc2ccc(COc3ccc(C(=N)N)cc3)cc2)cc1 |  | BW25113 |  | ≥ 200 µg/mL |
| CCCCCCC#Cc1cncc(-c2nnc(SCc3ccc(C#N)cc3)n2C)c1 |  |  |  | ≥ 20 µg/mL |
| N=C(N)c1ccc(OCCCCCOc2ccc(C(=N)N)cc2)cc1 | broth dilution | W3110 |  | > 200 µg/mL |
| Cc1cc(=O)[nH]n1C(=O)c1ccc(-n2c(C)ccc2C)cc1 | broth dilution | ATCC10536 | 18 h | 250 µg/mL |
| N=C(N)c1cccc(OCc2ccc(COc3cccc(C(=N)N)c3)cc2)c1 |  | BW25113 |  | > 200 µg/mL |
| COc1c(C)c(OCc2ccccc2)c(C)c(O)c1C(=O)/C=C/c1ccccc1 | broth dilution | ATCC25922 |  | 5000 µg/mL |
| CC(=O)Nc1ncc([N+](=O)[O-])s1 |  |  |  | < 50 µM |
| NC1CCc2c1[nH]c1ccc(Cl)c(Cl)c21 (stereo not drawn) | broth dilution | ATCC25922 |  | 16 µg/mL |
| CNc1cccc2cc(C(=O)Nc3ccc(C(=O)O)cc3)c(=O)[nH]c12 | broth dilution | ATCC25922 |  | 64 µg/mL |
| CC(C)Oc1c(NC(=O)c2ccc(NC(=O)[C@H](CC(N)=O)NC(=O)c3ccc(NC(=O)c4ccc(C#N)cc4)cc3)cc2)ccc(C(=O)Nc2cc(C(=O)O)n(C)c2)c1O |  | DSM1116 |  | 0.5 µg/mL |
| Cc1ccc(C)n1-c1ccc(-c2nnc(-c3c(Cl)cccc3Cl)[nH]2)cc1 | broth dilution | ATCC10536 | 18 h | 62.5 µg/mL |
| Cc1ccc2nc(-c3ccc(F)cc3)[nH]c2c1 | broth dilution | ATCC25922 |  | 64 µg/mL |
| O=C(CCc1ccc(O)c(O)c1)NCCCCCCCC[P+](c1ccccc1)(c1ccccc1)c1ccccc1.[Br-] | broth dilution | ATCC25922 | 18 h | > 32 µg/mL |
| CCCCCC(=O)Oc1c(C)c(O)c(C(=O)/C=C/c2ccccc2)c(OC)c1C | broth dilution | ATCC25922 |  | 5000 µg/mL |
| Cc1ccc(NCc2ccc(Oc3ccccn3)cc2)cc1 |  |  |  | > 25 µg/mL |
| CC1=NN(CNc2ccc(O)cc2)C(=O)C1=NNn1c(-c2ccccc2)nc2ccccc2c1=O | broth dilution |  | 24 h | 107 µM |
| N=C(N)c1ccc(OCc2cc(COc3ccc(C(=N)N)cc3)cc(-c3ccccc3)c2)cc1 | broth dilution | ATCC25922 |  | 100 µg/mL |
| CC(C)Oc1c(NC(=O)c2ccc(NC(=O)[C@H](CC(N)=O)NC(=O)c3ccc(C#Cc4ccc(C#N)cc4)cc3)cc2)ccc(C(=O)Nc2ccc(C(=O)O)cc2)c1O |  | DSM1116 |  | 0.06 µg/mL |

| Compound | test | test system | setting | MIC |
| --- | --- | --- | --- | --- |
| N=C(N)c1ccccc1OCc1cccc(COc2ccccc2C(=N)N)c1 |  | BW25113 |  | > 200 µg/mL |
| C[C@H]1COc2c(N3CCN(C)CC3)c(F)cc3c(=O)c(C(=O)O)cn1c23 | broth dilution | ATCC25922 |  | 0.25 µg/mL |
| CCCCCCC/C=C/C(=O)N1C(=O)/C(=C(\O)c2ccncc2)C(=O)C1CC(C)C (stereo not drawn) |  | K12, K12 |  | > 200 µg/mL |
| CC(C)Oc1c(NC(=O)c2ccc(NC(=O)[C@H](CC(N)=O)NC(=O)c3ccc(NC(=O)c4ccc(C#N)cc4)cc3)cc2)ccc(C(=O)N[C@@H]2CONC2=O)c1O |  | DSM1116 |  | > 64 µg/mL |
| Clc1ccc(-c2nc3ccccc3[nH]2)c(Cl)c1 | broth dilution | ATCC25922 |  | 128 µg/mL |
| CC(C)Oc1c(NC(=O)c2ccc(NC(=O)[C@H](CC(N)=O)NC(=O)c3ccc(NC(=O)c4cc(C#N)cn4C)cc3)cc2)ccc(C(=O)Nc2ccc(C(=O)O)cc2)c1O |  | DSM1116 |  | ≤ 0.03 µg/mL |
| Cc1ccc2nc(-c3ccc(Cl)cc3)n(Cc3ccccc3)c2c1 | broth dilution | ATCC25922 |  | 16 µg/mL |
| COc1cc(C(=O)Nc2ccc(C(=O)N[C@@H](CC(N)=O)C(=O)Nc3ccc(C(=O)Nc4ccc(C(=O)Nc5ccc(C(=O)O)cc5)c(O)c4OC(C)C)cc3)cc2)ccc1C#N |  | DSM1116 |  | < 0.03 µg/mL |
| CC1=NN(CNc2ccc(C(=O)O)cc2)C(=O)C1=NNn1c(-c2ccccc2)nc2ccccc2c1=O | broth dilution |  | 24 h | 50.5 µM |
| CO[C@H]1/C=C/O[C@@]2(C)Oc3c(C)c(O)c4c(O)c(c(/C=N/N5CCN(C)CC5)c(O)c4c3C2=O)NC(=O)/C(C)=C\C=C\[C@H](C)[C@H](O)[C@@H](C)[C@@H](O)[C@@H](C)[C@H](OC(C)=O)[C@@H]1C |  | ATCC25922 |  | 4 µg/mL |
| O=[N+]([O-])c1ccc(-c2nc3cccc(O)c3[nH]2)o1 | broth dilution | ATTC25922 |  | 2 µg/mL |
| O=C(Nc1ccc(F)c(Cl)c1)c1cc(Cl)ccc1O | broth dilution | ATCC25922 |  | > 64 µg/mL |
| CSc1ccc(-c2nc3ccc(C)cc3[nH]2)cc1 | broth dilution | ATCC25922 |  | 32 µg/mL |
| Cc1c(CN(C)C(=O)/C=C/c2cnc3c(c2)CC(CCN)C(=O)N3)oc2ccccc12.Cl (stereo not drawn) | broth dilution | BAA2469 | clinical isolate | 2 µg/mL |
| CCCCCCC/C=C/C(=O)N1C(=O)/C(=C(\O)c2ccc(O)cc2)C(=O)C1CC(C)C (stereo not drawn) |  | K12, K12 |  | > 200 µg/mL |
| C[C@H](CCC(=O)NCCCNCCCCNCCCN)[C@H]1CC[C@H]2[C@@H]3CC[C@@H]4C[C@H](O)CC[C@]4(C)[C@H]3CC[C@]12C | broth dilution | MG1655 | 20 h | 128 µg/mL |
| Cc1ccc2nc(-c3ccc(Cl)c(Cl)c3)n(Cc3ccccc3)c2c1 | broth dilution | ATCC25922 |  | 32 µg/mL |
| CC(C)Oc1c(NC(=O)c2ccc(NC(=O)[C@H](CC(N)=O)NC(=O)c3ccc(NC(=O)c4ccc(C#N)cc4)cc3)cc2)ccc(C(=O)Nc2ccc(C(=O)O)cc2)c1O |  | ATCC25922 |  | 0.02 µg/mL |
| C=CCn1c(-c2ccc([N+](=O)[O-])cc2)nc2ccc(C)cc21 | broth dilution | ATCC25922 |  | 64 µg/mL |
| N=C(N)c1ccccc1OCCCCCOc1ccccc1C(=N)N | broth dilution | BW25113 |  | > 200 µg/mL |
| CC(C)Oc1c(NC(=O)c2ccc(NC(=O)[C@H](CC(N)=O)NC(=O)c3ccc(NC(=O)C(C)Oc4ccc(C#N)cc4)cc3)cc2)ccc(C(=O)Nc2ccc(C(=O)O)cc2)c1O (stereo partly drawn) |  | DSM1116 |  | 0.06 µg/mL |
| Cc1ccc2nc(-c3ccc(Cl)cc3)n(Cc3ccccc3Cl)c2c1 | broth dilution | ATCC25922 |  | 64 µg/mL |
